# Results published in ChEMBL document CHEMBL4689842, “EUbOPEN Chemogenomics Library wave 1” (2021).
# Key:
# Type in all cases: toxicity, cell-based
# HEK-293T [1] = assay: Multiplex assay against HEK293T; details: human;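 for Population Tubulin-Different-Phenotype (%): share of the cells with healthy nuclei that show this phenotype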
# Method in brief: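 At seeding, live cells were stained with Hoechst33342, BioTracker Green Microtubule Cytoskeleton Dye, MitoTracker Red and Annexin V Alexa Fluor 680. After compound addition they were imaged on a CQ1 microscope at 37°C and 5% CO2, and CellPathfinder machine-learning gating sorted them into Hoechst high-intensity objects or normal cells, with normal cells further split into healthy, pyknosed or fragmented nuclei and pyknosed cells into mitotic or apoptotic. Tubulin, mitochondrial-mass and membrane-permeability phenotypes are given as per cents of cells with healthy nuclei.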
# HEK-293T [2] = assay: Incucyte cell viability with HEK293T; details: human, 10 µM, compound concentration 10 uM; note: filed as whole numbers so only -1 and 0 and 1 occur
# Fibroblast = assay: Incucyte cell viability with human fibroblast; details: 10 µM, compound concentration 10 uM; note: filed as whole numbers so only -1 and 0 and 1 occur
# [3] = 12 h, 1 µM, compound concentration 1 uM, replicate 1
# [4] = 12 h, 1 µM, compound concentration 1 uM, replicate 2
# [5] = 12 h, 10 µM, compound concentration 10 uM, replicate 1
# [6] = 12 h, 10 µM, compound concentration 10 uM, replicate 2
# [7] = 24 h, 1 µM, compound concentration 1 uM, replicate 1
# [8] = 24 h, 1 µM, compound concentration 1 uM, replicate 2
# [9] = 24 h, 10 µM, compound concentration 10 uM, replicate 1
# [10] = 24 h, 10 µM, compound concentration 10 uM, replicate 2
# [11] = 48 h, 1 µM, compound concentration 1 uM, replicate 1
# [12] = 48 h, 1 µM, compound concentration 1 uM, replicate 2
# [13] = 48 h, 10 µM, compound concentration 10 uM, replicate 1
# [14] = 48 h, 10 µM, compound concentration 10 uM, replicate 2
# [15] = 0 h, replicate number 1, timepoint 0 hours
# [16] = 12 h, replicate number 1, timepoint 12 hours
# [17] = 18 h, replicate number 1, timepoint 18 hours
# [18] = 24 h, replicate number 1, timepoint 24 hours
compound,measurement,setting,value
CCc1cc2c(cc1CC)CC(NC[C@H](O)c1ccc(O)c3[nH]c(=O)ccc13)C2 [INDACATEROL],Population Apoptotic (%),HEK-293T [1]; [3],48%
same,Population Fragmented Nuclei (%),HEK-293T [1]; [3],10%
same,Population Healthy Nuclei (%),HEK-293T [1]; [3],47%
same,Population Hoechst High Intensity Objects (%),HEK-293T [1]; [3],16%
same,Population Membrane Permeable-Phenotype (%),HEK-293T [1]; [3],4%
same,Population Mitochondria Different-Phenotype (%),HEK-293T [1]; [3],74%
same,Population Mitotic Cells (%),HEK-293T [1]; [3],51%
same,Population Normal (%),HEK-293T [1]; [3],83%
same,Population Pyknosed Nuclei (%),HEK-293T [1]; [3],42%
same,Population Tubulin-Different-Phenotype (%),HEK-293T [1]; [3],53%
same,Total Cell Count,HEK-293T [1]; [3],240
same,Population Apoptotic (%),HEK-293T [1]; [4],6%
same,Population Fragmented Nuclei (%),HEK-293T [1]; [4],8%
same,Population Healthy Nuclei (%),HEK-293T [1]; [4],36%
same,Population Hoechst High Intensity Objects (%),HEK-293T [1]; [4],3%
same,Population Membrane Permeable-Phenotype (%),HEK-293T [1]; [4],10%
same,Population Mitochondria Different-Phenotype (%),HEK-293T [1]; [4],50%
same,Population Mitotic Cells (%),HEK-293T [1]; [4],93%
same,Population Normal (%),HEK-293T [1]; [4],96%
same,Population Pyknosed Nuclei (%),HEK-293T [1]; [4],55%
same,Population Tubulin-Different-Phenotype (%),HEK-293T [1]; [4],51%
same,Total Cell Count,HEK-293T [1]; [4],228
same,Population Apoptotic (%),HEK-293T [1]; [5],93%
same,Population Fragmented Nuclei (%),HEK-293T [1]; [5],19%
same,Population Healthy Nuclei (%),HEK-293T [1]; [5],12%
same,Population Hoechst High Intensity Objects (%),HEK-293T [1]; [5],30%
same,Population Membrane Permeable-Phenotype (%),HEK-293T [1]; [5],0%
same,Population Mitochondria Different-Phenotype (%),HEK-293T [1]; [5],61%
same,Population Mitotic Cells (%),HEK-293T [1]; [5],6%
same,Population Normal (%),HEK-293T [1]; [5],69%
same,Population Pyknosed Nuclei (%),HEK-293T [1]; [5],67%
same,Population Tubulin-Different-Phenotype (%),HEK-293T [1]; [5],61%
same,Total Cell Count,HEK-293T [1]; [5],204
same,Population Apoptotic (%),HEK-293T [1]; [6],82%
same,Population Fragmented Nuclei (%),HEK-293T [1]; [6],8%
same,Population Healthy Nuclei (%),HEK-293T [1]; [6],17%
same,Population Hoechst High Intensity Objects (%),HEK-293T [1]; [6],12%
same,Population Membrane Permeable-Phenotype (%),HEK-293T [1]; [6],3%
same,Population Mitochondria Different-Phenotype (%),HEK-293T [1]; [6],90%
same,Population Mitotic Cells (%),HEK-293T [1]; [6],17%
same,Population Normal (%),HEK-293T [1]; [6],87%
same,Population Pyknosed Nuclei (%),HEK-293T [1]; [6],74%
same,Population Tubulin-Different-Phenotype (%),HEK-293T [1]; [6],87%
same,Total Cell Count,HEK-293T [1]; [6],215
same,Population Apoptotic (%),HEK-293T [1]; [7],48%
same,Population Fragmented Nuclei (%),HEK-293T [1]; [7],10%
same,Population Healthy Nuclei (%),HEK-293T [1]; [7],57%
same,Population Hoechst High Intensity Objects (%),HEK-293T [1]; [7],16%
same,Population Membrane Permeable-Phenotype (%),HEK-293T [1]; [7],4%
same,Population Mitochondria Different-Phenotype (%),HEK-293T [1]; [7],70%
same,Population Mitotic Cells (%),HEK-293T [1]; [7],52%
same,Population Normal (%),HEK-293T [1]; [7],83%
same,Population Pyknosed Nuclei (%),HEK-293T [1]; [7],32%
same,Population Tubulin-Different-Phenotype (%),HEK-293T [1]; [7],43%
same,Total Cell Count,HEK-293T [1]; [7],279
same,Population Apoptotic (%),HEK-293T [1]; [8],22%
same,Population Fragmented Nuclei (%),HEK-293T [1]; [8],7%
same,Population Healthy Nuclei (%),HEK-293T [1]; [8],55%
same,Population Hoechst High Intensity Objects (%),HEK-293T [1]; [8],2%
same,Population Membrane Permeable-Phenotype (%),HEK-293T [1]; [8],3%
same,Population Mitochondria Different-Phenotype (%),HEK-293T [1]; [8],42%
same,Population Mitotic Cells (%),HEK-293T [1]; [8],77%
same,Population Normal (%),HEK-293T [1]; [8],97%
same,Population Pyknosed Nuclei (%),HEK-293T [1]; [8],37%
same,Population Tubulin-Different-Phenotype (%),HEK-293T [1]; [8],55%
same,Total Cell Count,HEK-293T [1]; [8],282
same,Population Apoptotic (%),HEK-293T [1]; [9],98%
same,Population Fragmented Nuclei (%),HEK-293T [1]; [9],22%
same,Population Healthy Nuclei (%),HEK-293T [1]; [9],11%
same,Population Hoechst High Intensity Objects (%),HEK-293T [1]; [9],33%
same,Population Membrane Permeable-Phenotype (%),HEK-293T [1]; [9],6%
same,Population Mitochondria Different-Phenotype (%),HEK-293T [1]; [9],50%
same,Population Mitotic Cells (%),HEK-293T [1]; [9],1%
same,Population Normal (%),HEK-293T [1]; [9],66%
same,Population Pyknosed Nuclei (%),HEK-293T [1]; [9],65%
same,Population Tubulin-Different-Phenotype (%),HEK-293T [1]; [9],50%
same,Total Cell Count,HEK-293T [1]; [9],213
same,Population Apoptotic (%),HEK-293T [1]; [10],95%
same,Population Fragmented Nuclei (%),HEK-293T [1]; [10],5%
same,Population Healthy Nuclei (%),HEK-293T [1]; [10],20%
same,Population Hoechst High Intensity Objects (%),HEK-293T [1]; [10],15%
same,Population Membrane Permeable-Phenotype (%),HEK-293T [1]; [10],2%
same,Population Mitochondria Different-Phenotype (%),HEK-293T [1]; [10],97%
same,Population Mitotic Cells (%),HEK-293T [1]; [10],4%
same,Population Normal (%),HEK-293T [1]; [10],84%
same,Population Pyknosed Nuclei (%),HEK-293T [1]; [10],74%
same,Population Tubulin-Different-Phenotype (%),HEK-293T [1]; [10],89%
same,Total Cell Count,HEK-293T [1]; [10],219
same,Population Apoptotic (%),HEK-293T [1]; [11],43%
same,Population Fragmented Nuclei (%),HEK-293T [1]; [11],12%
same,Population Healthy Nuclei (%),HEK-293T [1]; [11],72%
same,Population Hoechst High Intensity Objects (%),HEK-293T [1]; [11],9%
same,Population Membrane Permeable-Phenotype (%),HEK-293T [1]; [11],0%
same,Population Mitochondria Different-Phenotype (%),HEK-293T [1]; [11],45%
same,Population Mitotic Cells (%),HEK-293T [1]; [11],56%
same,Population Normal (%),HEK-293T [1]; [11],90%
same,Population Pyknosed Nuclei (%),HEK-293T [1]; [11],14%
same,Population Tubulin-Different-Phenotype (%),HEK-293T [1]; [11],33%
same,Total Cell Count,HEK-293T [1]; [11],393
same,Population Apoptotic (%),HEK-293T [1]; [12],22%
same,Population Fragmented Nuclei (%),HEK-293T [1]; [12],7%
same,Population Healthy Nuclei (%),HEK-293T [1]; [12],73%
same,Population Hoechst High Intensity Objects (%),HEK-293T [1]; [12],7%
same,Population Membrane Permeable-Phenotype (%),HEK-293T [1]; [12],5%
same,Population Mitochondria Different-Phenotype (%),HEK-293T [1]; [12],17%
same,Population Mitotic Cells (%),HEK-293T [1]; [12],77%
same,Population Normal (%),HEK-293T [1]; [12],92%
same,Population Pyknosed Nuclei (%),HEK-293T [1]; [12],18%
same,Population Tubulin-Different-Phenotype (%),HEK-293T [1]; [12],49%
same,Total Cell Count,HEK-293T [1]; [12],448
same,Population Apoptotic (%),HEK-293T [1]; [13],91%
same,Population Fragmented Nuclei (%),HEK-293T [1]; [13],29%
same,Population Healthy Nuclei (%),HEK-293T [1]; [13],2%
same,Population Hoechst High Intensity Objects (%),HEK-293T [1]; [13],35%
same,Population Membrane Permeable-Phenotype (%),HEK-293T [1]; [13],25%
same,Population Mitochondria Different-Phenotype (%),HEK-293T [1]; [13],25%
same,Population Mitotic Cells (%),HEK-293T [1]; [13],8%
same,Population Normal (%),HEK-293T [1]; [13],64%
same,Population Pyknosed Nuclei (%),HEK-293T [1]; [13],67%
same,Population Tubulin-Different-Phenotype (%),HEK-293T [1]; [13],0%
same,Total Cell Count,HEK-293T [1]; [13],209
same,Population Apoptotic (%),HEK-293T [1]; [14],98%
same,Population Fragmented Nuclei (%),HEK-293T [1]; [14],9%
same,Population Healthy Nuclei (%),HEK-293T [1]; [14],17%
same,Population Hoechst High Intensity Objects (%),HEK-293T [1]; [14],17%
same,Population Membrane Permeable-Phenotype (%),HEK-293T [1]; [14],6%
same,Population Mitochondria Different-Phenotype (%),HEK-293T [1]; [14],96%
same,Population Mitotic Cells (%),HEK-293T [1]; [14],1%
same,Population Normal (%),HEK-293T [1]; [14],82%
same,Population Pyknosed Nuclei (%),HEK-293T [1]; [14],73%
same,Population Tubulin-Different-Phenotype (%),HEK-293T [1]; [14],96%
same,Total Cell Count,HEK-293T [1]; [14],214
same,Growth Rate,HEK-293T [2]; [15],0
same,Growth Rate,"HEK-293T [2]; 6 h, replicate number 1, timepoint 6 hours",0
same,Growth Rate,HEK-293T [2]; [16],0
same,Growth Rate,HEK-293T [2]; [17],0
same,Growth Rate,HEK-293T [2]; [18],0
same,Growth Rate,Fibroblast; [15],1
same,Growth Rate,"Fibroblast; 6 h, replicate number 2, timepoint 6 hours",0
same,Growth Rate,Fibroblast; [16],0
same,Growth Rate,Fibroblast; [17],0
same,Growth Rate,Fibroblast; [18],0
